Several values for one entry are separate records, joined by “and”; a condition that tells them apart may be missing. Equal entries are not always repeated. Marks after values point to notes of the source that are not given here.
Tests used:
S. pombe Dcp1/2 complex = assay: Decapping assay of short capped transcripts with SpDcp1/2; type: biochemical, Schizosaccharomyces pombe; conditions: 34 nt RNA capped with the analog, SpDcp1/2 complex, 30°C
Summary of the method: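 Short 34-nt capped RNAs were transcribed with […] from EcoRI-linearized pSP-luc+. NTPs were 0.1 mM final and cap dinucleotide 0.5 mM final, for 45 min at 37°C, then DNase-treated and column-purified. 20 ng RNA was digested with 50 or 200 nM S. pombe Dcp1/2 in 10 mM Hepes pH 7.5, 100 mM KOAc, 2 mM Mg(OAc)2, 2 mM DTT at 30°C. No-enzyme controls were run. Products were separated on 15% PAGE/7 M urea with SYBR Gold. Decapping % is upper-band loss over upper plus lower bands, mean ± SD of two experiments.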

[1] = tested on: rabbit reticulocyte lysates (RRLs); assay: Translation efficiency of capped luciferase mRNA in RRL; type: biochemical; conditions: for relative cap-dependent translation efficiency: ApppG-capped mRNA translation subtracted before normalization to m^7GpppG; for relative translation efficiency: luciferase mRNA capped with the analog, normalized to m^7GpppG-capped mRNA
Summary of the method: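 Capped, polyadenylated luciferase mRNAs were made with SP6 polymerase from a PCR template, then DNase-treated and purified. Flexi RRL (40% lysate, 0.01 mM amino acids, 1 mM Mg acetate, 190 mM K acetate) was preincubated 60 min at 30°C, then translated 60 min at 30°C with four mRNA concentrations. Luminescence versus mRNA was linearly fitted and normalized to m7GpppG-capped mRNA, optionally after subtracting ApppG-capped mRNA. Means are from 2–3 repeats of each of two mRNA syntheses.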

mouse eIF4E = conditions: 20°C, cited from earlier work; for ΔG°: Gibbs free energy of binding; for KAS (cap–eIF4E): equilibrium association constant, mouse eIF4E
mammalian cells = conditions: mRNA capped with the analog; cited from earlier work

relative cap-dependent translation efficiency [1]	relative translation efficiency [1]	Compound	Decapping % 5 min (S. pombe Dcp1/2 complex)	Decapping % 15 min (S. pombe Dcp1/2 complex)	Decapping % 30 min (S. pombe Dcp1/2 complex)	ΔG° (mouse eIF4E)	KAS (cap–eIF4E) (mouse eIF4E)	mRNA half-life (mammalian cells)
2.80 ± 0.83	2.51 ± 0.59	COC1C(O)[C@@H](COP(=O)(O)OP(=O)([S-])OP(=O)(O)OP(=O)(O)OC[C@H]2O[C@@H](n3cnc4c(=O)[nH]c(N)nc43)C(O)C2O)O[C@H]1n1c[n+](C)c2c(O)nc(N)nc21 (mixture of isomers) [m2^7,2′-OGppSppG D1D2, m2^7,2′-OGppSppG]	57.9 ± 14.6%	65.6 ± 18.0%	71.6 ± 17.2%	−11.33 ± 0.02^c kcal·mol^−1	282 ± 12^c μM^−1	
1	1	Cn1c[n+]([C@@H]2O[C@H](COP(=O)(O)OP(=O)([O-])OP(=O)(O)OC[C@H]3O[C@@H](n4cnc5c(=O)[nH]c(N)nc54)[C@H](O)[C@@H]3O)[C@@H](O)[C@H]2O)c2nc(N)[nH]c(=O)c21 [m^7GpppG]				−9.35 ± 0.03^a kcal·mol^−1	9.4 ± 0.4 μM^−1 and 9.4 ± 0.4^a μM^−1	
1.94 ± 0.56	1.79 ± 0.43	CO[C@@H]1[C@H](O)[C@@H](COP(=O)(O)OP(=O)([O-])OP(=O)(O)OP(=O)(O)OC[C@H]2O[C@@H](n3cnc4c(=O)[nH]c(N)nc43)[C@H](O)[C@@H]2O)O[C@H]1n1c[n+](C)c2c(O)nc(N)nc21 [m2^7,2′-OGppppG]	73.4 ± 7.6%	78.4 ± 9.4%	82.9 ± 11.3%	−10.73 ± 0.04^b kcal·mol^−1	99.8 ± 6.0^b μM^−1	
1.99 ± 0.81	1.83 ± 0.64	CO[C@H]1[C@@H](O)[C@H]([n+]2cn(C)c3c(=O)[nH]c(N)nc32)O[C@@H]1COP(=O)([O-])OP(=O)(O)OP(=O)(O)OC[C@H]1O[C@@H](n2cnc3c(=O)[nH]c(N)nc32)[C@H](O)[C@@H]1O [m2^7,3′-OGpppG]				−9.40 ± 0.02^a kcal·mol^−1	10.2 ± 0.3^a μM^−1	
1.96 ± 0.43	1.81 ± 0.32	CO[C@@H]1[C@H](O)[C@@H](COP(=O)(O)OP(=O)([O-])OP(=O)(O)OC[C@H]2O[C@@H](n3cnc4c(=O)[nH]c(N)nc43)[C@H](O)[C@@H]2O)O[C@H]1n1c[n+](C)c2c(O)nc(N)nc21 [m2^7,2′-OGpppG]	68.9 ± 0.4%	78.6 ± 2.4%	79.7 ± 7.5%	−9.42 ± 0.02^b kcal·mol^−1		2.58 ± 0.15 h
2.27 ± 0.10	2.07 ± 0.18	CO[C@@H]1[C@H](O)[C@@H](COP(=O)([O-])OP(O)(=S)OP(=O)(O)OC[C@H]2O[C@@H](n3cnc4c(=O)[nH]c(N)nc43)[C@H](O)[C@@H]2O)O[C@H]1[n+]1cn(C)c2c(=O)[nH]c(N)nc21 (single isomer, unassigned) [m2^7,2′-OGppSpG D1, m2^7,2′-OGppSpG]	47.5 ± 9.0%	56.1 ± 11.5%	60.9 ± 12.1%	−10.23 ± 0.02^a kcal·mol^−1	43.1 ± 1.4 μM^−1 and 43.1 ± 1.4^a μM^−1	3.08 ± 0.333 h
2.83 ± 0.26	2.54 ± 0.66	CO[C@@H]1[C@H](O)[C@@H](COP(=O)([O-])OP(O)(=S)OP(=O)(O)OC[C@H]2O[C@@H](n3cnc4c(=O)[nH]c(N)nc43)[C@H](O)[C@@H]2O)O[C@H]1[n+]1cn(C)c2c(=O)[nH]c(N)nc21 (single isomer, unassigned) [m2^7,2′-OGppSpG D2, m2^7,2′-OGppSpG]	47.3 ± 10.6%	51.4 ± 15.6%	57.4 ± 10.7%	−9.77 ± 0.07^a kcal·mol^−1	19.3 ± 2.2^a μM^−1	4.28 ± 0.067 h
0.00	0.16 ± 0.04	Nc1nc2c(ncn2[C@@H]2O[C@H](COP(=O)(O)OP(=O)(O)OP(=O)(O)OC[C@H]3O[C@@H](n4cnc5c(N)ncnc54)[C@H](O)[C@@H]3O)[C@@H](O)[C@H]2O)c(=O)[nH]1 [ApppG]						
		m2^7,2′-OGpppSpG [m2^7,2′-OGpppSpG D1D2]	72.7 ± 1.9%	78.3 ± 1.0%	79.5 ± 3.5%	−10.99 ± 0.01^c kcal·mol^−1	158 ± 2^c μM^−1	
		C[n+]1cn(C2OC(COP(=O)(O)OP(=O)(O)OP(=O)(O)OP(=O)(O)OP(=O)(O)OCC3OC(n4cnc5c(=O)[nH]c(N)nc54)C(O)C3O)C(O)C2O)c2nc(N)[nH]c(=O)c21 (stereo not drawn) [m^7Gp5G]				−11.71 ± 0.06^b kcal·mol^−1	543 ± 55^b μM^−1	

From paper PMC5175369 (Nucleic Acids Research, 2016)
